# Compound activity from PubChem.
# Only some compounds are listed: those with a hit (about 0.98% of all), similar ones and a draw of the others.
# Statin myotox sup – suppressors of simvastatin-induced myotoxicity in C2C12 myotubes | rescue of ATP level, % at 7.49 µM | hit rate 0.78% among 330,000 | ATP luminescence, 48 h; scaled: DMSO 0, geranylgeraniol control 100;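 active = mean ATP rescue above about 67%, or every replicate alone reaching that limit, limit read from the data, passing the limit was not always enough; inconclusive = no clear call, values can overlap the other calls; inactive = mean under the limit and some replicate under it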;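 note: myotubes were challenged with 10 µM simvastatin during compound exposure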
# ERAP1 HTS inh – blocks human ERAP1 aminopeptidase activity; inhibition, % at 10.7 µM; recombinant ERAP1, Leu-AMC fluorescence, 60 min; Q9NZ08; hit rate 0.15% among 340,000; AID 652197;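 active = mean replicate inhibition of at least 30%, or all replicates individually reaching that 30% level; inactive = mean below 30% and not every replicate reaching it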;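 note: 0% = neutral control wells and 100% = L-leucinethiol positive control wells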
# PGC1a acetyl inh – PGC1a acetylation modulation, inhibitor mode. U2OS PGC1a acetylation, AlphaScreen anti-acetyl-lysine; with virally co-expressed GCN5 acetyltransferase. inhibition, % at 15.6 µM. hit rate 0.17% among 350,000;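 active = every replicate shows inhibition of at least 40%; inconclusive = mean inhibition at least 40% but some replicate below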;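 note: 0% = neutral control wells and 100% = positive control wells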
# S100A4 inh HTS – blocks human S100A4 binding to myosin IIA peptide; S100A4/TAMRA-MyoIIA peptide fluorescence polarization; inhibition, % at 10.7 µM; hit rate 0.14% among 360,000;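 active = mean inhibition of at least 70% across replicates, with every replicate also reaching that level; inconclusive = mean inhibition reaches 70% but some replicates fall short; inactive = mean inhibition below 70%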
# Target sequence (P26447 whole entry, looked up): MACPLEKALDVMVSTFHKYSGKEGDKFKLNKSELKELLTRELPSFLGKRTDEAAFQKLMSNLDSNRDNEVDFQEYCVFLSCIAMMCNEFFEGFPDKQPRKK
#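 Test system – S100A4 monomer (human) · Compound – single-point compound testing · Schedule – 5 min incubation before reading · Probe or stimulus – TAMRA-labelled myosin IIA heavy-chain peptide probe, 5 nM · Benchmarks – neutral control DMSO, positive control TFP · Medium – Calcium-containing HEPES buffer, pH 7.2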
# Rtt109 Vps75 – C. albicans Rtt109 histone acetyltransferase inhibition | purified Rtt109/Vps75, ThioGlo CoA-SH fluorescence, 4 h | inhibition, % at 34.9 µM | hit rate 0.16% among 330,000;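 active = inhibition of at least 50% in every replicate; inconclusive = best replicate reaches 50% inhibition but some replicates fall short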
# Target sequence (Q5AAJ8 whole entry, looked up): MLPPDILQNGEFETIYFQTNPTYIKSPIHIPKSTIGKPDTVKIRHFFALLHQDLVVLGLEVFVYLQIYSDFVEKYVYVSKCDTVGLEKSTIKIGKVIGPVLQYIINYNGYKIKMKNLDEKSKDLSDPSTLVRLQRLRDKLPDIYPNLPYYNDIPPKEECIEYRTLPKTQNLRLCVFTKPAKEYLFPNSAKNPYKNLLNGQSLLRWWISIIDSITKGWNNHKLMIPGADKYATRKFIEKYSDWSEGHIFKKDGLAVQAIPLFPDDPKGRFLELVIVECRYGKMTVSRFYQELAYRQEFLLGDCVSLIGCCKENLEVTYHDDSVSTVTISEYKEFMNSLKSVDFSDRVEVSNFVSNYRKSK
# The depositor's hits bear a star; ? = inconclusive; . = not tested or not shown; ! = not confirmed by another sample.
SMILES,Statin myotox sup,ERAP1 HTS inh,PGC1a acetyl inh,S100A4 inh HTS,Rtt109 Vps75
CN(C)c1ccc2c(c1)[C@H]1C[C@@H](CC(=O)N3CCCCC3)O[C@@H](CO)[C@H]1O2,.,3,.,-12,.
COc1ccc(-n2nc3cc(C)c(N)c(Br)c3n2)cc1,129*,.,-5,.,-8
COCC(=O)N1C[C@H]2[C@@H](c3ccccc31)[C@@H](CO)N2C(=O)Nc1ccccc1F,0,5,3,102*,.
CNc1oc(-c2cccs2)nc1S(=O)(=O)c1ccccc1,.,4,.,-9,4
CCCCn1c(=O)c(-c2ccccc2)c(O)c2ccccc21,120*,.,6,.,-7
C[C@@H]1CN([C@H](C)CO)C(=O)Cc2cc(NS(=O)(=O)c3cccs3)ccc2O[C@H]1CN(C)Cc1ccc(C(=O)O)cc1,-8,1,5,-1,.
CCC(CC)C(=O)NC12CC3CC(CC(C3)C1)C2,89*,.,4,.,-20
CO[C@H]1CN(C)C(=O)c2ccc(NS(=O)(=O)c3ccccc3)cc2OC[C@H](C)NC[C@H]1C,-9,2,-10,8,.
C=CCn1c(SCC(=O)Nc2ccc(N(C)C)cc2)nnc1-c1cccc(C)c1,84*,.,-7,.,19
COc1ccc(N=C2SCC(c3ccc(C)cc3)=NN2CCO)cc1,-31,2,78*,-3,-6
CCC1(C)Cc2c(sc3nc(NN)n(C)c(=O)c23)CO1 (stereo not drawn),144*,.,-10,.,1
CS(=O)c1ccccc1O (stereo not drawn),.,1,.,0,1
C=CCNc1nnc(SC2CC(=O)N(c3ccc(OC)cc3)C2=O)s1 (stereo not drawn),-533,.,-75,.,126*
COCC(=O)N1[C@@H](CO)[C@@H](c2ccc(-c3ccccc3)cc2)C12CN(C(C)=O)C2,.,0,1,-9,.
COc1ccc(CN(C)C[C@H]2Oc3ccc(NC(=O)CCCCCC(=O)Nc4ccccc4N)cc3CC(=O)N([C@@H](C)CO)C[C@@H]2C)cc1,.,1,5,-4,.
CC(C)NC(=O)C1C(c2ccc(C(F)(F)F)cc2)=Nc2ccccc2N1C(=O)c1ccccc1 (stereo not drawn),.,0,.,0,.
C[C@H](CO)N1C[C@H](C)[C@H](CN(C)C(=O)Nc2ccccc2)Oc2ccc(NC(=O)C3CCCCC3)cc2C1=O,-23,4,-4,-35,.
C[C@H](NC(=O)C[C@@H]1CC[C@H](NC(=O)C2CCOCC2)[C@@H](CO)O1)c1ccccc1,2,1,6,111*,.
COC(=O)NC(=S)Nc1ccc(Oc2ccc(Cl)cc2Cl)c(Cl)c1,126*,.,-18,.,1
C[C@H]1CN([C@@H](C)CO)C(=O)Cc2cc(NC(=O)NC3CCCCC3)ccc2O[C@@H]1CN(C)C(=O)Nc1ccc2c(c1)OCO2,11,1,-3,17,.
CC(C)(C)C1CCC(OC(=O)C[N+]2(C)CCCC2)CC1 (stereo not drawn),.,41*,.,-3,0
CCc1cc(-c2[nH]ncc2-c2ccc3c(c2)OCO3)c(O)cc1O,45,.,35,10,7
CCOC(=O)C(=Cc1ccc(OCc2ccc([N+](=O)[O-])cc2)c(OC)c1)C(=O)OCC,.,.,57*,.,2
CC1(C)CC(C(=O)Nc2nccs2)CCO1 (stereo not drawn),121*,.,11,.,-1
C/C=C/c1ccc([C@H]2[C@@H](CO)N(Cc3cncnc3)C23CN(C(C)=O)C3)cc1,.,1,17,7,.
SMILES,Statin myotox sup,ERAP1 HTS inh,PGC1a acetyl inh,S100A4 inh HTS,Rtt109 Vps75
C[C@@H]1CN([C@H](C)CO)C(=O)Cc2cc(NS(C)(=O)=O)ccc2O[C@@H]1CN(C)Cc1ccc(-c2ccccc2)cc1,95*,-1,-5,-12,.
Cc1ccc(CN2CC(=O)N3[C@H](CO)[C@H](c4ccc(Br)cc4)[C@@H]3C2)cc1,.,-2,-3,2,.
C/C(NCc1ccccc1)=C(\C#N)C(=O)NCc1ccccc1,-20,.,-6,.,0
Cc1ccc2nc(-c3ccccc3Cl)cc(C(=O)Nc3cc(C)on3)c2c1,109*,.,-17,.,6
CC(C)C12CN3CC(C(C)C)(CN(C1)C31C(=O)Nc3ccccc31)C2=O (stereo not drawn),90*,.,-5,-2,1
Cc1[nH]c2ccccc2c1/C=C/c1cc[n+](C)cc1,-161,.,-6,.,29
COc1ccc(S(=O)(=O)N(C)C[C@@H]2Oc3ncccc3C(=O)N([C@H](C)CO)C[C@@H]2C)cc1,51,42*,-5,-5,.
Cn1cnc(CCNC(=O)C[C@@H]2CC[C@H]3[C@@H](COC[C@H](O)CN3C(=O)C3CC3)O2)c1,-11,2,2,6,.
C[C@H]1CN([C@@H](C)CO)C(=O)Cc2cc(NS(=O)(=O)c3ccc(Cl)cc3)ccc2O[C@@H]1CN(C)C(=O)Nc1ccc2c(c1)OCO2,-9,.,2,.,.
CC(C)NC(=O)Nc1cccc2c1O[C@@H](CN(C)Cc1ccc(Oc3ccccc3)cc1)[C@@H](C)CN([C@H](C)CO)C2=O,31,1,-11,0,.
CCCC(=O)Nc1ccc(C(=O)NNC(=S)NC(=O)c2cccs2)cc1,-20,.,-12,.,60*
CCCC(=O)Nc1ccc2c(c1)C(=O)N(C)C[C@@H](OC)[C@H](C)CN(Cc1ccc(-c3ccccn3)cc1)[C@H](C)CO2,-2,1,0,25,.
C[C@H](CO)N1C[C@H](C)[C@@H](CN(C)Cc2ccc(-c3ccccc3)cc2)Oc2c(NC(=O)C3CC3)cccc2C1=O,29,3,-33,-10,.
O=C(OCc1ccc(Br)cc1)c1cccnc1,7,-2,1,-6,2
Cc1noc(C)c1S(=O)(=O)Nc1ccc2c(c1)C(=O)N([C@@H](C)CO)C[C@@H](C)[C@@H](CN(C)Cc1ccncc1)OCCCC[C@H](C)O2,.,1,15,?,.
Cc1ccccc1NS(=O)(=O)c1ccc(C)c(C(=O)N2CCOCC2)c1,.,4,-2,2,-3
CC1N(C)c2cc(NC(=O)c3ccco3)c(P(=O)(Nc3ccc([N+](=O)[O-])cc3)N3CCOCC3)cc2C1(C)C (stereo not drawn),.,7,.,-67,15
N#C[C@@H]1[C@@H](c2ccc(-c3ccccc3)cc2)[C@@H](CO)N1C(=O)Cc1ccncc1,-10,0,63*,-19,.
C1CCC(C(CC2CCCCN2)C2CCCCC2)CC1 (stereo not drawn),-18,-5,-15,9,78*!
C[C@@H]1CN([C@H](C)CO)S(=O)(=O)c2ccc(-c3ccc(F)cc3)cc2O[C@H]1CN(C)C(=O)C1CCC1,-61,.,2,.,.
COc1ccc(NC(=O)Nc2cccc3c2O[C@@H](CN(C)C(=O)Nc2cccc4ccccc24)[C@H](C)CN([C@H](C)CO)C3=O)cc1,98*,.,-3,.,.
O=C(O)C1CCC(=O)N(C2CCCCC2)C1c1ccccc1Cl (stereo not drawn),6,0,-1,3,0
COCCNS(=O)(=O)c1ccc2c(c1)C(=NO)c1cc(S(=O)(=O)NCCOC)ccc1-2,.,.,-1,5,52*
NC(=O)C(CC(=O)O)NC(=O)[C@@H]1CCCNc2c(I)cc([N+](=O)[O-])cc2C(=O)N[C@@H](CO)C(=O)N[C@@H](Cc2ccc(O)cc2)C(=O)N1 (stereo partly drawn),159*,.,-6,.,15
CNC[C@@H]1OCCCC[C@@H](C)Oc2ccc(NC(=O)Nc3ccc(C(F)(F)F)cc3)cc2C(=O)N([C@H](C)CO)C[C@@H]1C,-19,.,0,.,.
